The test system of experiment [1] is CCRF-CEM. Briefly: Antiproliferative activity against human CCRF-CEM cells after 48 hrs by MTT assay. Type of experiment: functional, cell-based. The method in brief: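 CCRF-CEM cells in RPMI 1640 with 10% FBS, penicillin/streptomycin, 37 °C, 5% CO2, seeded at 2 × 10⁵ cells/mL. Compounds added at various concentrations, each in quintuplicate, for 48 h. Growth read by MTT. IC50 taken as the concentration giving 50% growth inhibition.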

The subject of another experiment is K562. The experiment is described as follows: Antiproliferative activity against human K-562 cells by MTT assay. It is filed as functional, cell-based. In a few lines: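 K562 cells seeded at 2 × 10⁵ cells/mL. Compound added at various concentrations in quintuplicate, then incubated. Viability read by MTT. IC50 is the concentration inhibiting growth by 50%.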
Background: Formazan colour is commonly taken as a measure of viable cells.

The subject of the next experiment is HL-60. Briefly: Antiproliferative activity against human HL-60 cells by MTT assay. It is filed as functional, cell-based. In a few lines:
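HL60 cells in RPMI 1640 with 10% FBS, penicillin/streptomycin, 37 °C, 5% CO2, seeded at 2 × 10⁵ cells/mL. Compound added at various concentrations in quintuplicate, then incubated. Viability read by MTT. IC50 is the concentration giving 50% growth inhibition.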

Experiment [2] relates to CCRF-CEM. Briefly: Induction of apoptosis in human CCRF-CEM cells assessed as accumulation at sub-G0 phase after 24 hrs by flow cytometry. Type of experiment: functional, cell-based. The method in brief:
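CCRF-CEM cells exposed to compound at 0.5, 1.0 or 2.5 μM for 24 h at 37 °C, alongside untreated controls. Cells washed twice in PBS, fixed in ice-cold 70% ethanol at 4 °C for 1–2 h, then stained with propidium iodide. Sub-diploid (sub-G0) DNA peak measured by flow cytometry, 488 nm argon laser.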
For orientation: A flow cytometer gives signals particle by particle.

Experiment [3] has as its system CCRF-CEM. The experiment is described as follows: Induction of early stage apoptosis in human CCRF-CEM cells at 1 uM after 48 hrs by annexin V-FITC/propidium iodide staining relative to control. It is filed as functional. The method in brief: (§1)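 CCRF-CEM cells treated with compound at 1.0, 2.5 or 5 μM for 48 h, alongside untreated controls. Stained with annexin V-FITC/PI kit and analysed by flow cytometry, 488 nm laser. Early apoptosis counted as annexin V+/PI−; late apoptosis or necrosis as double positive.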

For experiment [4], the system named is CCRF-CEM. The experiment is described as follows: Induction of early stage apoptosis in human CCRF-CEM cells at 5 uM after 48 hrs by annexin V-FITC/propidium iodide staining relative to control. It is filed as functional. In a few lines: as §1
Experiment [5] has as its system CCRF-CEM. Briefly: Induction of late stage apoptosis in human CCRF-CEM cells at 1 uM after 48 hrs by annexin V-FITC/propidium iodide staining relative to control. Type of experiment: functional. The method in brief: as §1
Experiment [6] has as its system CCRF-CEM. Briefly: Induction of late stage apoptosis in human CCRF-CEM cells at 5 uM after 48 hrs by annexin V-FITC/propidium iodide staining relative to control. It is filed as functional. The method in brief:
as §1

Experiment [7] deals with CCRF-CEM. The experiment is described as follows: Induction of early stage apoptosis in human CCRF-CEM cells at 2.5 uM after 48 hrs by annexin V-FITC/propidium iodide staining relative to control. Type of experiment: functional. In a few lines:
as §1

In experiment [8] the test system is CCRF-CEM. The experiment is described as follows: Induction of late stage apoptosis in human CCRF-CEM cells at 2.5 uM after 48 hrs by annexin V-FITC/propidium iodide staining relative to control. It is filed as functional. In a few lines: as §1

For orientation: IC50 means the concentration that gives 50% inhibition. Low values mean inhibition by little substance, high ones a need for much substance.

Take `O=c1c2ccccc2n(Cc2ccccc2)c2ccccc12`: inhibition in the experiment on CCRF-CEM [1] was half-maximal at 52 µM (IC50).

In the experiment with CCRF-CEM [1], `CCCOc1cc(Cn2c3ccccc3c(=O)c3ccccc32)cc(OCCC)c1` returned an IC50 of 39.1 µM.

The compound `COc1cccc(Cn2c3ccccc3c(=O)c3ccccc32)c1` displayed an IC50 with CCRF-CEM [1] of over 100 µM. `O=c1c2ccccc2n(Cc2cc(OCc3ccccc3)cc(OCc3ccccc3)c2)c2ccccc12` yielded an IC50 with CCRF-CEM [1] of over 100 µM. The same measure, in the same setting: the same measure for `CCOc1cc(Cn2c3ccccc3c(=O)c3ccccc32)cc(OCC)c1`: 6.7 µM; for `O=c1c2ccccc2[nH]c2ccccc12` [ACRIDONE]: over 100 µM. For `CCCCOc1cc(Cn2c3ccccc3c(=O)c3ccccc32)cc(OCCCC)c1`, the IC50 in the experiment on CCRF-CEM [1] is over 100 µM. For the compound `COc1cc(CN2CCC(=O)CC2)cc(OC)c1OC`, the IC50 in the experiment on CCRF-CEM [1] is over 100 µM.

Consider `Cc1cccc(Cn2c3ccccc3c(=O)c3ccccc32)c1`, for which the IC50 in the experiment on CCRF-CEM [1] is 8.8 µM. As for `COc1cc(Cn2c3ccccc3c(=O)c3ccccc32)cc(OC)c1`, the IC50 with CCRF-CEM [1] is 0.7 µM; with K562 it was 11.4 µM; with HL-60, 0.6 µM. For the same compound, the Activity entry in the experiment on CCRF-CEM [2] is “Dose-dependent effect”; with CCRF-CEM [3] it was 9.5%; in the experiment on CCRF-CEM [4] it was 21.7%; in the experiment on CCRF-CEM [5], 10%; with CCRF-CEM [6], 41.6%; with CCRF-CEM [7], 27.4%. The Activity in the experiment with CCRF-CEM [8] worked out at 33.6%. Consider `O=c1c2ccccc2n(Cc2cccc(C(F)(F)F)c2)c2ccccc12`, for which the IC50 in the experiment with CCRF-CEM [1] came to 36 µM. Still for that read-out and setting: the same measure for `O=c1c2ccccc2n(Cc2cccc(F)c2)c2ccccc12`: 62 µM; for `COc1cc(Cn2c3ccccc3c(=O)c3ccccc32)cc(OC)c1OC`: 1.5 µM.

Take `COc1ccc(Cn2c3ccccc3c(=O)c3ccccc32)cc1`: in the experiment on CCRF-CEM [1], the IC50 is over 100 µM.
